# Compound activity (PubChem BioAssay)
# aSyn UTR inh: MLPCN primary screen, SNCA 5' untranslated region. hit rate 0.82% among 300,000. inhibition, % (tested at 7.5 µM). alpha-synuclein 5'UTR reporter, inhibitor activity; in the data active = inhibition above about 60%; inconclusive = no clear call, values can overlap the other calls;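 also: H4 neuroglioblastoma cells stably carrying SNCA 5'UTR luciferase fusion; 0% = DMSO wells and 100% = positive control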
# EWS-Fli block: EWS/Fli transcriptional activity inhibition; hit rate 0.67% among 350,000; A673 NR0B1-luciferase reporter, viability-normalised; AID 651661; inhibition, % at 12.6 µM;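 active = mean inhibition of at least 50% after viability correction, with every replicate also passing that limit; inconclusive = mean reaches 50% but only one of two replicates passes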;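 also: firefly luciferase signal divided by Alamar Blue viability fluorescence both relative to DMSO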
# LMP1 NFkB inh: inhibitors of Epstein-Barr LMP1-induced NF-kappaB reporter | LMP1-induced NF-kappaB luciferase reporter cells, luminescence | inhibition, % at 12.5 µM | hit rate 0.69% among 350,000 | AID 504558; in the data active = inhibition above about 41%; inconclusive = no clear call, values can overlap the other calls;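 also: 0% = neutral control wells and 100% = reference inhibitor control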
# FN deposition inh: fibronectin deposition inhibition. inhibition, % at 12.6 µM. AID 743247. hit rate 0.086% among 350,000. AH1F fibroblasts, Alexa488-fibronectin deposition fluorescence, overnight;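 active = mean inhibition across replicates of 30% or more, regardless of how many single replicates reach that level; inconclusive = mean under 30% yet at least half of replicates reach 30%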;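 also: positive control wells lacked labelled fibronectin entirely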
#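 Material – AH1F fibroblast monolayer, labelled fibronectin deposition · Reagent – labelled fibronectin 24 nM · Timing – 1 h adhesion, overnight exposure · Measured by – fluorescence at 485 nm excitation, 525 nm emission · Read-out – inhibition of fibronectin deposition signal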
# Shn3 3UTR inh: Schnurri-3 reporter inhibition in Clone20 osteoblasts; hit rate 0.52% among 360,000; Clone20 osteoblast Shn3 3'UTR firefly luciferase, 24 h; inhibition, % at 12.5 µM;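 active = mean inhibition of at least 75% with every replicate also reaching 75%; inconclusive = mean inhibition at least 75% but some replicate below; inactive = mean inhibition below 75%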;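 also: 0% = median of neutral control wells and 100% = pilot-screen positive control compound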
# PAX8 inh HTS: PAX8 transcriptional activity inhibition. RMG-I TPO-luciferase reporter, SteadyGlo, 24 h. inhibition, % at 12.6 µM. hit rate 1.2% among 360,000. AID 652154;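 active = mean replicate inhibition at least 60% with every replicate also reaching 60%; inconclusive = only one of the two criteria is met; inactive = mean below 60% and not all replicates reaching 60%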;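 also: luciferase light reporting Pax8 driven TPO promoter activity; plate controls were median of neutral control wells for no effect and mitoxantrone controls for full effect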
# Numbers without * were called inactive; ? = inconclusive; . = not tested or not shown. Compounds with a hit are over-represented: about 2.1% of the library has one in this group of screens.
SMILES,aSyn UTR inh,EWS-Fli block,LMP1 NFkB inh,FN deposition inh,Shn3 3UTR inh,PAX8 inh HTS
CN1/C(=C/c2cc[n+](C)c3ccccc23)C=Cc2ccccc21,.,.,47*,.,85,.
CN1CCN(C2Cc3cc(Cl)ccc3Sc3cc(F)ccc32)CC1 (stereo unspecified),101*,19,-10,2,23,10
Cc1cc(C(=O)Cn2nnc3ccccc3c2=O)c(C)n1Cc1cccs1,11,.,-31,1,-17,-28
COc1cccc(S(=O)(=O)N2CC[C@H]3[C@@H](CO)N(C)c4ccc(C#Cc5ccc(F)cc5)cc4[C@H]32)c1,.,5,.,17,.,85*
O=C(C1CC(=O)N(c2ccc3c(c2)OCCO3)C1)N1CCN(S(=O)(=O)c2ccc(F)cc2)CC1 (stereo unspecified),.,7,53*,.,-38,3
C#CCN(C[C@@H]1[C@@H](OC(=O)NC2CCCC2)[C@@H](OC(=O)NC2CCCC2)Cn2c(=O)ccc(=O)n21)S(=O)(=O)c1ccc(C)cc1,.,68*,9,-13,94*,96*
CCOC(=O)C1(CCOc2ccccc2)CCN(Cc2ccc(O)c(OC)c2)CC1,-38,19,4,-4,10,-8
Cc1ccc(S(=O)(=O)N2CCOCC2)cc1NC(=O)CN1CCN(c2ccc(O)cc2)CC1,2,3,5,0,-25,-20
Cc1ccnc(N2C(=O)c3cccc4c([N+](=O)[O-])ccc(c34)C2=O)c1,-1,66*,-4,.,47,.
C[C@@H]1CN([C@@H](C)CO)C(=O)c2cccc(NC(=O)c3nc4ccccc4s3)c2O[C@@H]1CN(C)C(=O)NC1CCCCC1,.,-3,.,-1,.,.
C[C@@H]1CCCCO[C@@H](CN(C)C(=O)Nc2ccc(C(F)(F)F)cc2)[C@@H](C)CN([C@H](C)CO)C(=O)c2cc(NS(=O)(=O)c3ccc(F)cc3)ccc2O1,.,.,.,8,.,66*
CC(N)c1csc(NC(=O)c2cc(C(C)(C)C)nn2Cc2ccccc2)n1 (stereo unspecified),.,29,.,-2,19,-15
c1ccc(-c2nc(-c3ccccn3)nc(-c3ccccn3)n2)nc1,14,-1,-3,1,4,15
C[C@@H]1CN([C@H](C)CO)C(=O)c2cc(NC(=O)Nc3ccccc3)ccc2O[C@@H](C)CCCCO[C@@H]1CN(C)C(=O)Cc1ccccc1,.,-13,.,-3,.,-3
C[C@@H]1CN([C@H](C)CO)C(=O)c2cc(-c3ccncc3)cnc2O[C@@H]1CN(C)C(=O)c1cccc(F)c1,.,-7,.,.,.,.
CCCC(=O)NC(NC(=S)Nc1ccc(N=Nc2ccccc2)cc1)C(Cl)(Cl)Cl (stereo unspecified),-24,15,23,-10,57,64*
O=C(CSc1nc2ccccc2s1)NCCOc1ccc(Cl)cc1,-39,.,2,.,-5,.
COc1cccc(C(=O)Nc2ccc3c(c2)C(=O)N(C)C[C@@H](OC)[C@@H](C)CN(C(=O)C2CCCC2)[C@H](C)CO3)c1,.,5,.,5,.,3
CCCCCCCCN1C(=O)[C@@H](CC(=O)N2CCN(C(=O)c3ccco3)CC2)C[C@@]2(C(=O)OC)C1=C[C@H](C1CCCC1)O[C@@H]2C,.,18,.,13,.,73*
O=C(Cn1ccccc1=S)c1ccc(Cl)c(Cl)c1,19,7,.,-8,-2,-7
CC=Cc1ccc2n(c1=O)C[C@@H]1[C@@H](CO)[C@H](C(=O)NCCc3ccncc3)[C@H]2N1CCC(F)(F)F (mixture of isomers),.,-2,.,.,.,-6
O=C(C[C@H]1CC[C@H]2[C@@H](COC[C@@H](O)CN2S(=O)(=O)c2cccc(Cl)c2)O1)Nc1ccc(-c2ccccc2)cc1,.,-2,.,-13,.,87*
CCC(=O)N(C)C[C@@H]1Oc2cc(-c3ccccc3C)ccc2S(=O)(=O)N([C@H](C)CO)C[C@H]1C,.,-6,.,.,.,.
C[C@@H]1CCCCO[C@H](CN(C)Cc2ccc(C(F)(F)F)cc2)[C@H](C)CN([C@H](C)CO)C(=O)c2cc(NS(=O)(=O)c3ccc(F)cc3)ccc2O1,.,22,.,-8,.,79*
Cc1cc([N+](=O)[O-])ccc1-c1ccc(C2Nc3ccccc3C(=O)N2O)o1 (stereo unspecified),83*,8,34,.,83,.
SMILES,aSyn UTR inh,EWS-Fli block,LMP1 NFkB inh,FN deposition inh,Shn3 3UTR inh,PAX8 inh HTS
COc1ccc(Cn2c(-c3ccc(C)cc3)c[n+]3ccccc23)cc1,-20,5,17,9,76,88*
C[C@H](CO)N1C[C@H](C)[C@@H](CN(C)Cc2ccccn2)Oc2cc(-c3ccc(C#N)cc3)ccc2S1(=O)=O,.,-9,.,.,.,21
C/C=C/c1ccc([C@H]2[C@@H](CO)N(C(=O)CN(C)C)C23CN(C(=O)C2CC2)C3)cc1,.,1,.,2,.,22
COc1ccc(CNCCc2ccc(Cl)cc2)cc1OCc1ccccc1,2,.,-2,.,84,.
CCc1ccc(-c2nc(CSCC(=O)N3CCN(c4ccccn4)CC3)c(C)o2)cc1,82*,.,4,-1,18,25
C[C@@H]1CN([C@@H](C)CO)C(=O)Cc2cc(NS(=O)(=O)c3ccc(Cl)cc3)ccc2O[C@H]1CN(C)C(=O)Nc1ccc2c(c1)OCO2,.,-6,.,.,.,20
N/C(=N\OC(=O)c1cc([N+](=O)[O-])ccc1Cl)c1cccnc1,88*,20,4,5,17,3
Oc1ccc2ccccc2c1N=Nc1ccccn1,75*,.,63*,.,95*,.
O=C(Nc1cccc(Cl)c1)Nc1nnc(-c2ccncc2)s1,51,2,11,-8,35,104*
Cc1cc(=S)[nH]c2ccccc12,-5,.,63*,.,4,.
Cc1ccc(-c2ccc3c(c2)O[C@@H](CN(C)Cc2ccccn2)[C@H](C)CN([C@H](C)CO)S3(=O)=O)cc1,.,65*,.,.,.,.
C[C@@H]1CN([C@@H](C)CO)C(=O)CCCn2nncc2CO[C@@H]1CN(C)C(=O)Nc1ccc(-c2cccs2)cc1,.,-10,6,-1,-9,34
CCCNC(=O)N1[C@@H](CO)[C@@H](c2ccc(C3=CCCC3)cc2)[C@@H]1CNC(=O)CC,.,0,.,-2,.,3
C[C@@H]1CCCCO[C@@H](CN(C)S(C)(=O)=O)[C@H](C)CN([C@@H](C)CO)C(=O)c2cc(NC(=O)c3ccncc3)ccc2O1,.,-5,.,.,.,-7
C[C@@H]1CN([C@H](C)CO)S(=O)(=O)c2ccc(C#Cc3ccncc3)cc2O[C@H]1CN(C)C(=O)C1CCCCC1,.,15,.,.,.,78*
C[C@H]1CN([C@@H](C)CO)C(=O)Cc2cc(NC(=O)NC3CCCCC3)ccc2O[C@@H]1CN(C)CC1CC1,.,-7,.,.,.,.
C[C@@H]1CCCCO[C@H](CN(C)Cc2ccccc2)[C@@H](C)CN([C@@H](C)CO)C(=O)c2cc(NS(=O)(=O)c3ccccc3)ccc2O1,.,-3,.,.,.,-5
COc1ccc(-c2cc(=O)c3c(O)c(OC)c(OC)c(OC)c3o2)cc1,.,-51,1,.,-12,-22
COc1ccccc1C#Cc1ccc2c(c1)O[C@@H](CN(C)Cc1cncnc1)[C@H](C)CN([C@H](C)CO)S2(=O)=O,.,18,.,.,.,86*
Cc1ccc(CNC(=O)Cc2ccc(-c3ccccc3)cc2)cc1,73*,.,3,6,18,.
